Measured values published in publication PMC8463927 (Journal of Advanced Research, 2021).
Each block holds one compound with its values, some of them ahead of it.

How the values were obtained:
[1] = molecular target: PDE4D catalytic domain (Homo sapiens, UniProt Q08499); experiment: PDEs enzyme assay; format: biochemical
Outline: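 Purified PDE4D catalytic domain. Activity was read as hydrolysis of [³H]-cAMP to [³H]-AMP by scintillation proximity assay.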

[2] = molecular target: T1, PDK1 (Homo sapiens, UniProt O15530); experiment: PDK1 kinase assay; format: biochemical; conditions: compared with GSK2334470
T1 sequence (O15530 1-556): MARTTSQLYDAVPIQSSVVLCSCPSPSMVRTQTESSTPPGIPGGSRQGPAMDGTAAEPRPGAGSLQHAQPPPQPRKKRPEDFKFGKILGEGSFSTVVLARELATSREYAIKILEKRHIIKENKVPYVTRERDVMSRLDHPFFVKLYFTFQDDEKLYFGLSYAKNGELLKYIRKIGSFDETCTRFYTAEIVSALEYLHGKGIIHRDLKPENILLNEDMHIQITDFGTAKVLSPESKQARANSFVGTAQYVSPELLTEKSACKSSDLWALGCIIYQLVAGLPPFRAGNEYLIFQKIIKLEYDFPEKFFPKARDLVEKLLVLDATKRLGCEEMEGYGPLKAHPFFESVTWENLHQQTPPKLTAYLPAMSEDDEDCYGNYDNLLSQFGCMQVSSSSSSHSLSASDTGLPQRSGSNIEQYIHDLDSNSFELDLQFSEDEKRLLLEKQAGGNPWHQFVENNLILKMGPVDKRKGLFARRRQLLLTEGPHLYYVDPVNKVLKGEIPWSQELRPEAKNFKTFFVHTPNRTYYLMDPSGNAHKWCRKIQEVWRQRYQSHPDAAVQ

[3] = test system: LPS-stimulated human PBMCs; experiment: LPS-induced TNF-α production in human PBMCs; format: cell-based; conditions: PBMC, read-out: IC50 on LPS-induced production of TNF-α
Outline: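 Purchased human PBMCs (1 × 10⁶/well) in RPMI-1640 with 10% FBS and 2 mM L-glutamine were stimulated with LPS in the presence of test compound. TNF-α production was measured.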

[4] = test system: LPS-induced RAW264.7 cells; experiment: Inflammatory mediators in LPS-induced RAW264.7 cells; format: cell-based, murine
Outline: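 RAW264.7 cells in DMEM with 10% FBS at 37 °C and 5% CO₂ were given test compound (100, 30, 10 μM) with LPS (1 μg/mL). Cells were lysed after 3 h for SYBR Green RT-PCR (ΔΔCt). Supernatants were kept for TNF-α and IL-6 ELISA and NO measurement.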

[5] = test system: RAW264.7 cells; experiment: Cytotoxicity on RAW264.7 cells; format: cell-based, murine; conditions: 24 h, CCK8
[6] = test system: RAW264.7 cells; experiment: cAMP and CREB phosphorylation in RAW264.7 cells; format: cell-based, murine; conditions: for effect on arctigenin-induced phosphorylation of CREB: 10 μM with arctigenin 100 μM
Outline: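 RAW264.7 cells were exposed to test compound for 15 min under LPS (1 μg/mL) induction, or at 100 μM alongside H89 (10 μM) and/or forskolin (10 μM). Lysates were BCA-normalised and run on 10% SDS-PAGE and nitrocellulose, probed overnight at 4 °C, and detected by chemiluminescence. Intracellular cAMP was measured in 0.1 M HCl lysates by direct ELISA. Mean ± SEM, n = 3.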

[7] = test system: IMQ-induced murine psoriasis; experiment: IMQ-induced murine psoriatic skin lesions; format: in vivo, BALB/c mice
Outline: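 Female BALB/c mice (6–8 weeks, 20–22 g), dorsal skin shaved, got 62.5 mg daily of […] IMQ cream topically for 7 days; groups (n = 7) were normal, IMQ only, and IMQ plus 5% test compound cream. PASI scored blind by 3 investigators. Read-outs: skin cAMP-specific PDE activity normalised to total protein, Ki-67 immunohistochemistry, serum Luminex 17-plex, skin RT-PCR (ΔΔCt), and skin-cell flow cytometry after collagenase IV digestion. Mean ± SEM.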

[8] = Arctigenin concentration in inflamed skin tissues; format: in vivo, mice; conditions: topical application
[9] = test system: PDE4; experiment: Enzymatic activity of cAMP-specific PDE4 in RAW264.7 cells; format: cell-based, murine; conditions: RAW264.7 and LPS-stimulated RAW264.7 cells
[10] = cited from earlier work

Sequence of PDE4D catalytic domain (Q08499 386-715 limits assumed): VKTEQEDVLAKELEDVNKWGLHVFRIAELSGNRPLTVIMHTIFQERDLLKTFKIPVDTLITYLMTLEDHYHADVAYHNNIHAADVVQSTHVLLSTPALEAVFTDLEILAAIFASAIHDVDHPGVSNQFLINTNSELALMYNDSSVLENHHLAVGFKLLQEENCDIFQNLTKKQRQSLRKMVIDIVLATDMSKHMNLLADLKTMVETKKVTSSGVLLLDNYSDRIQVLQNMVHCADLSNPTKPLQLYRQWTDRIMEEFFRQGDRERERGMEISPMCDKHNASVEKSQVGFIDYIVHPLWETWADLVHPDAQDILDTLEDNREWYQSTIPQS

- IC50 [1]: 3.76 ± 0.28 µM
- inhibition on PDK1 [2]: negligible
- concentration in the inflamed skin tissues [8]: 29.67 ± 15.42 μg/g skin samples
SMILES: COc1cc(C[C@H]2C(=O)OC[C@@H]2Cc2ccc(OC)c(OC)c2)ccc1O [Arctigenin]
- IC50 [3]: 35.2 ± 6.01 µM
- production of TNF-α and IL-6 ([4]; 100, 30, and 10 μM, LPS 24 h, ELISA, dose-dependent): reduce the production of TNF-α and IL-6
- mRNA expression level of TNF-α and IL-6 ([4]; LPS 3 h, RT-PCR): decreased the mRNA expression level
- iNOS and COX-2 mRNA ([4]; concentration-dependent): downregulated
- cytotoxicity [5]: not associated with the cytotoxicity
- phosphorylation of CREB ([6]; 15 min, western blot): led to the phosphorylation of CREB
- intracellular cAMP ([6]; 30 min, concentration-dependent): significant elevation of intracellular cAMP
- serum IL-10 ([7]; Luminex assay): promote the secretion of IL-10
- serum inflammatory cytokines ([7]; Luminex assay): reduce the production of inflammatory cytokines
- CCR6 and CXCR3 on CD45+ leukocytes ([7]; flow cytometry): suppressed the protein expression of CCR6 and CXCR3
- skin myeloid cells, macrophages, neutrophils, DCs ([7]; flow cytometry): decreased when treated with arctigenin
- skin-infiltrated leukocytes, APCs, T cells, γδT cells ([7]; flow cytometry): reduced upon arctigenin treatment
- expression of chemokines in inflamed skins ([7]; gene expression): suppress the expression of chemokines
- expression of inflammatory cytokines in inflamed tissues ([7]; mRNA level): extensively attenuated
- Ki-67 positive staining in the epidermis ([7]; topical 5% arctigenin cream): reduced
- activity of cAMP-specific PDEs in skins ([7]; topical 5% arctigenin cream): obviously reversed
- cumulative PASI scores ([7]; topical 5% arctigenin cream): decreased the cumulative PASI scores
- skin level of cAMP ([7]; topical 5% arctigenin cream): upregulate the skin level of cAMP
- splenomegaly (spleen index) ([7]; topical 5% arctigenin cream): ameliorate the concomitant splenomegaly
- epidermal thickening ([7]; topical 5% arctigenin cream, H&E): dramatically improved the epidermal thickening
- body weight loss ([7]; topical 5% arctigenin cream, daily): significantly reversed the body weight loss
- therapeutic effect, topical vs oral ([7]; topical 5% cream vs oral 100 mg/kg): better therapeutic effect
- phosphorylation of CREB in skins ([7]; western blot): promote the phosphorylation of CREB
- enzymatic activity of PDE4 in cells [9]: inhibit the enzymatic activity of PDE4 in the concentration-dependent manner
- plasma concentration ([10]; oral administration, several animal species, ref [4], [35]): undetectable
- tissue accumulation in brain ([10]; ref [34]): lower than that in intestine, liver, kidney, lung, and heart

SMILES: O=S(=O)(NCCNC/C=C/c1ccc(Br)cc1)c1cccc2cnccc12 [H89, reference compound]
- effect on arctigenin-induced phosphorylation of CREB ([6]; 15 min): obviously blocked the effects of arctigenin on phosphorylation of CREB

SMILES: C=C[C@@]1(C)CC(=O)[C@]2(O)[C@@]3(C)[C@@H](O)CCC(C)(C)[C@@H]3[C@H](O)[C@H](OC(C)=O)[C@@]2(C)O1 [forskolin, reference compound]
- effect on arctigenin-induced phosphorylation of CREB ([6]; 15 min): further enhance the effects of arctigenin on promoting the phosphorylation of CREB
